# This is a sample that favours compounds with a hit; in the whole collection about 2.3% have one here.
# STAT1 blocker – inhibitors of IFN-gamma induced STAT1 signaling; NIH 3T3 STAT1-luciferase reporter, luminescence; inhibition, % at 5.5 µM; 200,000 tested, 0.35% active; AID 920;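 active means inhibition above a set limit, the mean inhibition across all tested compounds plus 3 SD, cut at about 34% in these data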;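 further: 0% = IFN-gamma with DMSO and 100% = IFN-gamma with 300 µM nifuroxazide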
# STAT3 act – increases IL-6 driven STAT3 reporter signal | U3A cells, IL-6 STAT3-luciferase reporter, luminescence; 100% = signal with IL-6 EC80 alone | 190,000 tested, 0.91% active | activation (% of control), % at 5.6 µM | AID 871;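 active means activation above the screen-wide mean of compound activation plus 3 SD, cut at about 130% in these data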;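 further: 0% = background luminescence of wells with medium and substrate only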
#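 Material: STAT3-luciferase reporter U3A cells. Controls: IL-6-treated wells, 100% activation. Read-out: % activation versus median of IL-6-stimulated wells. Probe or stimulus: IL-6 stimulus at 33 ng/mL final. Timing: compound 1 h, then IL-6 6 h at 37 °C. Signal: reporter luminescence signal.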
# STAT3 blocker – STAT3 signaling inhibition | inhibition, % at 5.5 µM | 190,000 tested, 0.89% active | U3A cells, IL-6 STAT3-luciferase reporter, luminescence; host cell line lacks STAT1;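 active means inhibition above the mean inhibition across all screened compounds plus 3 SD, cut at about 44% in these data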;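 further: 0% = DMSO only wells and 100% = 100 µM nifuroxazide control wells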
# HSP90 inh – blocks HSP90-mediated luciferase refolding in reticulocyte lysate; Rabbit reticulocyte lysate, luciferase refolding luminescence, 3 h; inhibition, % at 5.6 µM; 290,000 tested, 0.91% active;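 active means inhibition above the screen-wide mean plus 3 SD, computed separately per campaign, cut at about 16% in these data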;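 further: 0% = DMSO wells and 100% = 60 µM geldanamycin wells; inhibitors lower the luminescence because luciferase stays unfolded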
# TRAIL sens C8 – caspase-8 TRAIL sensitization. NB7+C8 cells + TRAIL, ATPlite viability luminescence. inhibition (viability loss, TRAIL sensitization), % at 10 µM. 360,000 tested, 1% active. AID 624354;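 active means compounds causing at least 50% loss of cell viability in the single-dose screen, relative to plate controls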
# PPC-1+TRAIL kill – kills PPC-1 cancer cells in the presence of TRAIL. PPC-1 cells + TRAIL, ATPLite viability luminescence. cell killing (% activity), % at 4 µM or 5 µM. 220,000 tested, 0.41% active. AID 1443;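 active means cell killing above 50% in the first pass at 4 µM, then a duplicate retest at 5 µM averaging 50% or more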;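 further: plate controls were cells with TRAIL plus DMSO for no effect and medium-only wells lacking cells for full effect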
# PPC1 cytotox – PPC-1 cell cytotoxicity; shares compounds with PPC-1+TRAIL kill; PPC-1 viability, ATPlite luminescence, overnight; cytotoxicity, % at 5 µM; 1,200 tested, 50% active; AID 1447;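 active means reconfirmed compounds whose average cytotoxicity reaches 50% or more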;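 further: 0% = DMSO-treated cells and 100% = wells holding medium but no cells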
# Starred values were filed as active, the others as inactive; / = no result given.
SMILES,STAT1 blocker,STAT3 act,STAT3 blocker,HSP90 inh,TRAIL sens C8,PPC-1+TRAIL kill,PPC1 cytotox
CCOc1ccc(-c2ccc(SCC(=O)NCC3CCCO3)nn2)cc1 (centres undefined),-21,109,1,-5,52*,26,35
CCN1CCN(Cc2ccc(NC(=O)c3ccc(C)c(NC(=O)c4nccn4C)c3)cc2C(F)(F)F)CC1,/,/,/,/,8,19,/
NC(=O)c1ccc(NC(=O)c2ccc(CN3CCOCC3)cc2)cc1,-3,103,-4,0,-4,-13,/
Cc1occc1C(=O)O/N=C(\N)c1ccccc1,/,/,/,3,70*,57*,55*
Cc1cccc(N2C(=O)c3ccc(Br)cc3C2=O)n1,/,/,/,-1,-11,/,/
Cc1ccc(Sc2ncnc3onc(C)c23)c(C)c1,-9,100,10,0,-2,-1,8
CCOC(=O)C1=C(CC)Nc2ccccc2N=C1NC(=O)c1cc(C)on1,/,/,/,/,-6,/,/
COc1ccccc1C(=O)Nn1c(C2CCC2)nc2ccccc2c1=O,3,113,-10,-1,-2,-8,/
COc1ccc(CC(=O)N2N=C(c3ccncc3)CC2(O)C(F)(F)F)cc1 (centres undefined),12,103,-4,-1,-15,-4,/
Cc1nc2cc(NC(=O)N3c4ccccc4CC3C)ccc2n1C (centres undefined),-35,73,35,13,65*,68*,63*
Cc1nc2cc(NCc3nc4ccccc4n3Cc3ccccc3)ccc2n1C,-38,98,6,16*,18,61*,63*
CC(=O)c1ccc(NC2=C(N3CCOCC3)C(=O)c3ccccc3C2=O)cc1,10,93,16,3,16,-6,/
CC(=C/c1ccccc1)/C=N/NC(=O)c1ccccn1,/,/,/,17*,85*,82*,81*
Cc1nn(-c2ccccc2)c(C)c1/C=N\N1CCN(c2ccc(Cl)cc2)CC1,1,91,18,-1,10,1,3
CSc1ccccc1C(=O)N1CCCC(CCC(=O)NCc2ccc(F)c(F)c2)C1 (centres undefined),/,/,/,1,10,/,/
Cc1ccc(/C=C(\C#N)C(=O)NCC2CCCO2)o1 (centres undefined),-6,83,24,0,-10,-5,/
CC(C)Cn1c(SCC(=O)NCc2ccc(Cl)cc2)nnc1-c1cccc(S(=O)(=O)N2CCOCC2)c1,0,101,5,5,-1,0,1
O=C(CCNc1ccc(F)c(Cl)c1)c1ccco1,-1,96,9,0,19,9,/
Cn1c(=N)n(CC(=O)c2ccc(Br)cc2)c2ccccc21,/,/,/,/,35,/,/
CCc1c(C)c2c(C)nn(-c3ccccc3)c2[nH]c1=O,13,87,18,7,5,-6,/
N/C(=N\OC(=O)c1ccc(Cl)c(Cl)c1)c1ccccn1,-35,102,2,-1,66*,7,18
COc1ccc(N2CCN(C(=O)COC(=O)c3ccccc3OCc3ccc(F)cc3)CC2)cc1,/,/,/,/,-23,/,/
Cn1c(CNC(=O)Cc2ccc3c(c2)OCO3)nnc1SCc1ccccc1,-1,99,6,-2,-1,-11,8
O=C(CNS(=O)(=O)c1cccs1)NCCc1ccc(Cl)cc1,/,/,/,-1,-13,/,/
CN(C)c1ccc(/C=C/c2ccc3ccccc3n2)cc1,/,/,/,84*,89*,92*,92*
SMILES,STAT1 blocker,STAT3 act,STAT3 blocker,HSP90 inh,TRAIL sens C8,PPC-1+TRAIL kill,PPC1 cytotox
CCC(=O)N1CCN(CCN=CC2=C(O)CC(C)(C)CC2=O)CC1,-7,97,6,-2,-3,19,/
O=C(CSc1nnc(Cc2ccccc2)o1)c1ccccc1,-6,98,4,-1,1,/,/
CCS(=O)(=O)n1nc(-c2ccccc2)cc1N,-7,101,3,-1,8,3,/
CC(C)c1nc(NCC2CCCO2)c(C#N)c2c1COC(C)(C)C2 (centres undefined),-5,105,-2,1,-12,-2,-7
CCc1ccc(OCC(=O)N/N=C/c2cc([N+](=O)[O-])ccc2N2CCCCCC2)cc1,-2,101,1,4,9,4,/
CSc1ncccc1C(=O)OCC(=O)c1cc2ccccc2o1,-4,85,21,-2,-1,-1,/
O=C(Nc1ccc(-c2nc3ccccc3o2)cc1)c1ccc(N2CCOCC2)c([N+](=O)[O-])c1,-5,70,42,0,43,5,/
CC(C)(C)NC(=O)C(c1ccncc1)N(C(=O)CNC(=O)c1ccco1)c1ccc(F)cc1 (centres undefined),/,/,/,3,-4,/,/
CCC(=O)Nc1nonc1-c1nc2ccccc2n1CC(C)C,8,90,18,1,12,-8,-13
CC(C)Oc1ccc(S(=O)(=O)N2CCOCC2)cc1NC(=O)Cc1cccs1,/,/,/,/,-8,/,/
C=CCNc1nc(-c2sc(NC(C)=O)nc2C)cs1,-32,103,-3,1,18,6,/
Cc1ccc(S(=O)(=O)N2CCN(C(=O)COC(=O)COc3ccccc3)CC2)cc1,2,107,-3,0,-5,11,/
CCN(CC)c1ccc(NC(=O)c2ccco2)cc1,-28,88,20,8,62*,58*,61*
O=C(Nc1nc2ccccc2s1)c1cccc(N2C(=O)CCC2=O)c1,/,/,/,-4,30,/,/
O=C(CCNc1ccc(F)cc1)c1ccco1,-34,106,-4,0,19,9,2
Fc1ccccc1-c1ccc(/C=N/Nc2nc3ccccc3[nH]2)o1,-9,126,-34,-2,79*,80*,78*
COc1cc2c(cc1NC(=O)c1cccnc1)oc1ccccc12,-28,109,-11,0,2,-1,/
COc1ccccc1-c1ccc(/C=N/O)o1,/,/,/,5,2,-4,/
CCn1c(C(=O)N2CCc3ccccc3C2)cc2oc3ccccc3c21,8,95,11,3,-8,5,9
Cc1cccc(-c2cc(N)n(-c3ccccc3)n2)c1,-83,100,8,6,24,28,27
COC(=O)/C(=C\Nc1ccc(Cl)cc1Cl)NC(=O)c1ccc(OC)cc1,/,/,/,0,17,4,/
S=c1[nH]ncn1/N=C/c1ccc(N2CCOCC2)cc1,10,86,16,3,51*,62*,64*
Cc1noc(NS(=O)(=O)c2ccc(N/C=C\C(=O)c3cccs3)cc2)c1C,-11,95,7,2,1,9,/
CNC(=S)N/N=C(\C)c1ccc(N2CCOCC2)cc1,3,70,38,4,17,8,2
Cc1ccsc1/C=N\NC(=O)c1ccc2c(c1)OCO2,-24,94,9,-5,48,29,/
CN(C)c1ccc(Nc2nc(-c3cccnc3)cs2)cc1,-52,110,-6,1,67*,70*,68*
Cn1c(C(=O)N2CCN(c3ccc(Cl)cc3)CC2)cc2c(=O)[nH]c3ccccc3c21,13,100,5,-1,14,-19,/
O=C1C=C(NCCN2CCOCC2)C(=O)c2cnccc21,53*,28,83*,8,/,65*,67*

# Screening data as filed in PubChem BioAssay.
